Source: ChEMBL document CHEMBL1131013, “Synthesis and evaluation of analogues of the partial agonist 6-(propyloxy)-4-(methoxymethyl)-beta-carboline-3-carboxylic acid ethyl ester (6-PBC) and the full agonist 6-(benzyloxy)-4-(methoxymethyl)-beta-carboline-3-carboxylic acid ethyl ester (Zk 93423) at wild type and recombinant GABAA receptors” (J Med Chem, 1998)

Experiments:
[1] = molecular target: GABA-A receptor; anion channel; assay: Displacement of [3H]flunitrazepam from GABA-A Benzodiazepine receptor of rat brain cortical membranes; type: cell membranes, Membrane
Summary of the method: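 Rat cerebral cortex homogenized in 50 mM Tris-citrate, pH 7.4, and washed by centrifugation (20000g). […] Nonspecific binding with 10 μM Ro15-1788. Ended by vacuum filtration. IC50 estimated from at least six inhibitor concentrations; mean ± SEM of at least three determinations.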

[2] = molecular target: T1, GABA-A receptor; alpha-3/beta-3/gamma-2 (Homo sapiens, UniProt P18507+P28472+P34903); assay: Binding affinity measured using LtK- cell membranes expressing GABA alpha-3-beta-3-gamma-2 receptor
T1 sequence (P18507 whole entry): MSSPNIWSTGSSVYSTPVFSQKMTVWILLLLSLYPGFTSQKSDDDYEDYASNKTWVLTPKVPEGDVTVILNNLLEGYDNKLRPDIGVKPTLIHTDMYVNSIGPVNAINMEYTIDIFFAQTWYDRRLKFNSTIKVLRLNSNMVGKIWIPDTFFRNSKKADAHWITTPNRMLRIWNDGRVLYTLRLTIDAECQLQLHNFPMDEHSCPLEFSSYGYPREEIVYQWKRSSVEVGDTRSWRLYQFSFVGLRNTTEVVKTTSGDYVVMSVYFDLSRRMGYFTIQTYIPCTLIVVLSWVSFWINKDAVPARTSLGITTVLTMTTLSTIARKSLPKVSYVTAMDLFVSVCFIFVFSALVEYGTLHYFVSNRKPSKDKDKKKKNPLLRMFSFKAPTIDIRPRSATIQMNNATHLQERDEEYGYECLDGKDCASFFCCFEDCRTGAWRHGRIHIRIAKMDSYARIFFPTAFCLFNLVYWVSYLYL
T1 sequence (P28472 whole entry): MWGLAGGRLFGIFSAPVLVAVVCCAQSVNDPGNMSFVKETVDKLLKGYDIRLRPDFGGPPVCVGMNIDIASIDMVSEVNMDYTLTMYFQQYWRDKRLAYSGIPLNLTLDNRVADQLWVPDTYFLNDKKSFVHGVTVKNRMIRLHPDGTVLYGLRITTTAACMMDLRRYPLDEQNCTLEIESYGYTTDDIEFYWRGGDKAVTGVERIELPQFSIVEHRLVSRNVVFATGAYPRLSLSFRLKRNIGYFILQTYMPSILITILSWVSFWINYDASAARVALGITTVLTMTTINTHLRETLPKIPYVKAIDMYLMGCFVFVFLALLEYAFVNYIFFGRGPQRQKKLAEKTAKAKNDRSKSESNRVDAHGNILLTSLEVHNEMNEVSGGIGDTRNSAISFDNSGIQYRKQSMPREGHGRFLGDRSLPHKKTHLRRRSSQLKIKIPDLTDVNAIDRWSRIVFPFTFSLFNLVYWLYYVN
T1 sequence (P34903 whole entry): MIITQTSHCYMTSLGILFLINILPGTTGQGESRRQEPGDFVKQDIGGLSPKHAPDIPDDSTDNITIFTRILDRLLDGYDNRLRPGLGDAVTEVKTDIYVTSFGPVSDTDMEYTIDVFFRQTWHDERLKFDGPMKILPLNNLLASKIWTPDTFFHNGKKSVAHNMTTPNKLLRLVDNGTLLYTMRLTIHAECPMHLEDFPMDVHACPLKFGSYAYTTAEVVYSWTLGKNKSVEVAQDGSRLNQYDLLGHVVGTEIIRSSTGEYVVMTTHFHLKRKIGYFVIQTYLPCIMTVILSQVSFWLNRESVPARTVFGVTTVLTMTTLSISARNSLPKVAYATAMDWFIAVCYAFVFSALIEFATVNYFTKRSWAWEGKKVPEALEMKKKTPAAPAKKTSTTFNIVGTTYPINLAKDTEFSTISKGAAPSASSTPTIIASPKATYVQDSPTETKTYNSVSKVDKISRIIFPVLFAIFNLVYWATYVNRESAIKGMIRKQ

[3] = molecular target: T2, GABA-A receptor; alpha-5/beta-3/gamma-2 (Homo sapiens, UniProt P18507+P28472+P31644); assay: Binding affinity measured using LtK- cell membranes expressing Gamma-aminobutyric acid A receptor alpha-5-beta-3-gamma-2
T2 sequence (P18507 whole entry): T1 sequence (P18507 whole entry)
T2 sequence (P28472 whole entry): T1 sequence (P28472 whole entry)
T2 sequence (P31644 whole entry): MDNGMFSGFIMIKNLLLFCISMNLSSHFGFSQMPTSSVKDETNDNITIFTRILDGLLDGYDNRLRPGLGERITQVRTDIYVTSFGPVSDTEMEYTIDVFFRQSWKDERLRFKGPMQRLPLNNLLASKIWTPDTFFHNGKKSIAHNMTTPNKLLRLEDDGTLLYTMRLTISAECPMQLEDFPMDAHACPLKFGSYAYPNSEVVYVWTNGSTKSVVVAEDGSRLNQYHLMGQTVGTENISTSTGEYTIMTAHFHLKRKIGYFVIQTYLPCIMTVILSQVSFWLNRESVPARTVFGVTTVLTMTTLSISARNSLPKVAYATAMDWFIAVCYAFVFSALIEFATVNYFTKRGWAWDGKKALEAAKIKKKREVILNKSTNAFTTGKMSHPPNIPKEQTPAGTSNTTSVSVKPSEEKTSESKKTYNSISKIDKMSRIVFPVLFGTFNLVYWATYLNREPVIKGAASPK

[4] = molecular target: T3, GABA-A receptor; alpha-1/beta-3/gamma-2 (Homo sapiens, UniProt P14867+P18507+P28472); assay: Binding affinity measured using LtK- cell membranes expressing GABA alpha-1-beta-3-gamma-2 receptor
T3 sequence (P14867 whole entry): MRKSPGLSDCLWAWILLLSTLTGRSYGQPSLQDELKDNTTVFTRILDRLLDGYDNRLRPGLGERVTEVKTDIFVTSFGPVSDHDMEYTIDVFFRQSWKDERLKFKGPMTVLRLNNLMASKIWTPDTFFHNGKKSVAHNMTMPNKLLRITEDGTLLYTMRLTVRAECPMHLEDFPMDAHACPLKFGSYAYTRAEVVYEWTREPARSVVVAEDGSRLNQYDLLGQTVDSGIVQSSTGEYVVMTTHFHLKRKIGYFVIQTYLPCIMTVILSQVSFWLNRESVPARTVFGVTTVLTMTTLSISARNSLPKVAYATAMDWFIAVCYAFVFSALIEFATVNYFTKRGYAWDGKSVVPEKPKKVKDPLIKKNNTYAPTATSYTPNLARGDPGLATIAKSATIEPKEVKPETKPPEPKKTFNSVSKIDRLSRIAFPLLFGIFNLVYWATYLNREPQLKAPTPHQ
T3 sequence (P18507 whole entry): T1 sequence (P18507 whole entry)
T3 sequence (P28472 whole entry): T1 sequence (P28472 whole entry)

[5] = molecular target: T4, GABA-A receptor; alpha-2/beta-3/gamma-2 (Homo sapiens, UniProt P18507+P28472+P47869); assay: Binding affinity measured using LtK- cell membranes expressing GABA alpha-2-beta-3-gamma-2 receptor
T4 sequence (P18507 whole entry): T1 sequence (P18507 whole entry)
T4 sequence (P28472 whole entry): T1 sequence (P28472 whole entry)
T4 sequence (P47869 whole entry): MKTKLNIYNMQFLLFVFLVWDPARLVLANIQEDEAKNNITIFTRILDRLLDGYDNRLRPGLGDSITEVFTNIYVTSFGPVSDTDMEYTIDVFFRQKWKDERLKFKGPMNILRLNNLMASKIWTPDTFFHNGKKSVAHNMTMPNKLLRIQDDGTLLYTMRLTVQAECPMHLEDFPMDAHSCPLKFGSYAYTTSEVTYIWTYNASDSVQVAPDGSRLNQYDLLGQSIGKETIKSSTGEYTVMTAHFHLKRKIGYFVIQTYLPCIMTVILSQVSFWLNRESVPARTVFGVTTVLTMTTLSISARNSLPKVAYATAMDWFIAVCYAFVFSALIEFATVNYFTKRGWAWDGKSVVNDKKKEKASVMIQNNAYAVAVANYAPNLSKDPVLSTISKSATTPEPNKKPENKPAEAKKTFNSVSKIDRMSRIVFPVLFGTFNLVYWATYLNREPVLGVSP

[6] = molecular target: GABA-A receptor; alpha-6/beta-3/gamma-2 (Homo sapiens, UniProt P18507+P28472+Q16445); assay: Binding affinity measured using LtK- cell membranes expressing Gamma-aminobutyric acid A receptor alpha-6-beta-3-gamma-2
Sequence of GABA-A receptor; alpha-6/beta-3/gamma-2 (Q16445 whole entry, one chain of several): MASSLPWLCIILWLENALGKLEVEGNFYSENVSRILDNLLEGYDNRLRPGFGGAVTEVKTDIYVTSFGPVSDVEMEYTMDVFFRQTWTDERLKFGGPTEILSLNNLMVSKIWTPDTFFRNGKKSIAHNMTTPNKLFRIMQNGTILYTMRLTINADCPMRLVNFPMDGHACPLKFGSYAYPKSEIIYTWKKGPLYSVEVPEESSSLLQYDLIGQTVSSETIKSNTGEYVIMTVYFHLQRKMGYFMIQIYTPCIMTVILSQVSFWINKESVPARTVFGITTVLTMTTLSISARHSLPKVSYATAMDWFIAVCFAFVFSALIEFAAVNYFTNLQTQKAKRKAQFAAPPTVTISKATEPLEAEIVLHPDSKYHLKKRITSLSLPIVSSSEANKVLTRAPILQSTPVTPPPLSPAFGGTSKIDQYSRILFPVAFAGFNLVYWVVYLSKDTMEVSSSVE
Summary of the method: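 Ltk- cells expressing human α6β3γ2, scraped into PBS and resuspended in 10 mM KH2PO4/100 mM KCl pH 7.4. 1 h at 4 °C to equilibrium, filtration, scintillation counting.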

SMILES	IC50 [1] [nM]	Ki [2] [nM]	Ki [3] [nM]	Ki [4] [nM]	Ki [5] [nM]	Ki [6] [nM]
CCOC(=O)c1ncc2c(c1CC)c1cc(OCc3cccc4ccccc34)ccc1n2C	> 1000					
CCOC(=O)c1ncc2c(c1CC)c1ccccc1n2C		> 1000	> 1000	> 1000	> 1000	> 10000
CC(C)CCOc1cc2c3ccccc3nc-2c[nH]1		> 3000	> 3000	350	> 3000	> 10000
CCCCCCCCOc1ccc2c(c1)c1c(CC)c(C(=O)OCC)ncc1n2C	> 1000					
CCCCCCCCOc1ccc2c(c1)c1c(COC)c(C(=O)OCC)ncc1n2C	> 1000	> 3000	> 3000	> 3000	> 3000	> 3000
CCCOc1ccc2[nH]c3cnc(C(=O)OCC)c(COC)c3c2c1	8.1	2.2	2.4	0.49	1.21	1340
CCOC(=O)c1ncc2c(c1COC)c1cc(OCc3cccc4ccccc34)ccc1n2C	730					
CCc1c(OC)[nH]cc2nc3cc(OC)c(OC)cc3c1-2		> 300	> 300	> 300	> 300	> 300
CCOC(=O)c1[nH]cc2nc3ccc(OCc4ccccc4)cc3c-2c1CC		58.7	67.3	20.8	78.3	> 10000
CCCOc1cc2c(cn1)[nH]c1ccccc12		68.8	591	5.3	52.3	> 1000
CCOC(=O)c1[nH]cc2nc3ccc(OCc4cccc5ccccc45)cc3c-2c1COC	55.5	293	323	15.4		> 1000
COCc1c(N)[nH]cc2nc3ccc(OCc4ccccc4)cc3c1-2	271					
CCOc1[nH]cc2nc3cc(OC)c(OC)cc3c-2c1CC		> 300	> 300	> 300	> 300	> 300
CCCOc1ccc2[nH]c3cnc(N=C=S)c(COC)c3c2c1	24.7					
CCc1c(C(=O)OC)ncc2[nH]c3cc(OC)c(OC)cc3c12		4	1	5.7	8.3	134
CC(C)COc1cc2c(cn1)[nH]c1ccccc12		139	1000	24.9	124	> 10000
CCCOc1ccc2c(c1)c1c(COC)c(C(=O)OCC)ncc1n2C	290					
